Calls of active or inactive are those of the source. The calls are words filed in the database; no cut-off is given here.
Target: LSD1/CoREST complex (Homo sapiens, UniProt O60341)
Assay: Inhibition of human recombinant KDM1A/CoREST complex expressed in Escherichia coli using mono-methylated H3-K4 peptide containing 21 amino acids as substrate preincubated for 15 mins followed by substrate addition measured for 12 mins by fluorescence assay
Method in brief: (§1)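 KDM1A/CoREST co-purified from E. coli as separate proteins; 20 nM complex preincubated 15 min at RT with inhibitor, 50 µM Amplex UltraRed and 0.023 µM HRP in 50 mM Tris-HCl pH 8.0, 0.05 mg/ml BSA. Reaction started with 4.5 µM H3K4me1 21-mer peptide. H2O2 release read by fluorescence (ex 510/em 595 nm) for 12 min, aerobic. Tested twice in duplicate; IC50 reported.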

Point of comparison: `N[C@@]1(CCc2ccccc2)C[C@@H]1c1ccc(F)cc1` (mixture of isomers), IC50 173 nM. Against it:
- CC[C@]1(N)C[C@@H]1c1cccc(F)c1 (mixture of isomers) — 2.2-fold lower, 79 nM
- N[C@@]1(CCc2ccccc2)C[C@@H]1c1ccc(Cl)cc1 (racemic) — 1.8-fold lower, 96 nM
- CC[C@]1(N)C[C@@H]1c1ccccc1Cl (racemic) — within 1.5-fold, 258 nM
- N[C@@]1(c2ccccc2)C[C@@H]1c1ccc(Cl)cc1 (mixture of isomers) — 3.2-fold higher, 554 nM
- N[C@@]1(CCc2ccccc2)C[C@@H]1c1ccc(Br)cc1 (racemic) — 1.7-fold lower, 101 nM
- CC[C@]1(N)C[C@@H]1c1ccc(C(F)(F)F)cc1 (racemic) — within 1.5-fold, 248 nM
- CC[C@]1(N)C[C@@H]1c1ccc(Br)c(F)c1 (racemic) — 4.9-fold lower, 35 nM
- CC[C@]1(N)C[C@@H]1c1cccc(C(F)(F)F)c1 (racemic) — within 1.5-fold, 118 nM
- N[C@@]1(c2ccccc2)C[C@@H]1c1ccc(Br)cc1 (racemic) — 3.7-fold lower, 47 nM
- CC[C@]1(N)C[C@@H]1c1ccccc1Br (mixture of isomers) — 2-fold higher, 350 nM
- CC[C@]1(N)C[C@@H]1c1ccc(F)cc1 (mixture of isomers) — 5.9-fold higher, 1020 nM
- N[C@@]1(Cc2ccccc2)C[C@@H]1c1ccc(Br)cc1 (racemic) — within 1.5-fold, 187 nM
- N[C@@]1(Cc2ccc3ccccc3c2)C[C@@H]1c1ccc(Cl)cc1 (racemic) — 1.5-fold higher, 263 nM
- CC[C@]1(N)C[C@@H]1c1cccc(Cl)c1 (racemic) — 4.6-fold lower, 38 nM
- N[C@@]1(Cc2ccccc2)C[C@@H]1c1ccc(F)cc1 (mixture of isomers) — 6.1-fold higher, 1050 nM
- CC[C@]1(N)C[C@@H]1c1ccc(OC(F)(F)F)cc1 (racemic) — 6.7-fold higher, 1160 nM
- N[C@@]1(Cc2ccc3ccccc3c2)C[C@@H]1c1cccc(Br)c1 (racemic) — within 1.5-fold, 251 nM
- CC[C@]1(N)C[C@@H]1c1ccc(Cl)cc1 (mixture of isomers) — within 1.5-fold, 178 nM
- CC[C@]1(N)C[C@@H]1c1cccc(Br)c1 (racemic) — 5.6-fold lower, 31 nM
- CC[C@]1(N)C[C@@H]1c1ccc(Br)cc1 (mixture of isomers) — within 1.5-fold, 121 nM
- N[C@@]1(CCc2ccccc2)C[C@@H]1c1cccc(Br)c1 (mixture of isomers) — 1.8-fold lower, 94 nM
- N[C@@]1(Cc2ccc3ccccc3c2)C[C@@H]1c1ccc(F)cc1 (racemic) — 3.7-fold higher, 642 nM
- N[C@@]1(Cc2ccccc2)C[C@@H]1c1ccc(Cl)cc1 (mixture of isomers) — within 1.5-fold, 230 nM
- N[C@@]1(Cc2ccc3ccccc3c2)C[C@@H]1c1cccc(Cl)c1 (racemic) — within 1.5-fold, 158 nM
- CC[C@]1(N)C[C@@H]1c1ccccc1F (racemic) — 2-fold higher, 352 nM
- CC[C@]1(N)C[C@@H]1c1cccc(OC)c1 (mixture of isomers) — within 1.5-fold, 123 nM
- N[C@@]1(Cc2ccc3ccccc3c2)C[C@@H]1c1ccc(Br)cc1 (mixture of isomers) — 1.6-fold higher, 279 nM

Target: LSD1/CoREST complex (Homo sapiens) (UniProt O60341+Q9UKL0)
Assay: Inhibition of human recombinant KDM1A/CoREST complex expressed in Escherichia coli using mono-methylated H3-K4 peptide containing 21 amino acids as substrate up to 100 uM preincubated for 15 mins followed by substrate addition measured for 12 mins by fluorescence assay
Method in brief: as §1

Sequence of LSD1/CoREST complex (Homo sapiens) (Q9UKL0 whole entry, looked up, other chains not shown): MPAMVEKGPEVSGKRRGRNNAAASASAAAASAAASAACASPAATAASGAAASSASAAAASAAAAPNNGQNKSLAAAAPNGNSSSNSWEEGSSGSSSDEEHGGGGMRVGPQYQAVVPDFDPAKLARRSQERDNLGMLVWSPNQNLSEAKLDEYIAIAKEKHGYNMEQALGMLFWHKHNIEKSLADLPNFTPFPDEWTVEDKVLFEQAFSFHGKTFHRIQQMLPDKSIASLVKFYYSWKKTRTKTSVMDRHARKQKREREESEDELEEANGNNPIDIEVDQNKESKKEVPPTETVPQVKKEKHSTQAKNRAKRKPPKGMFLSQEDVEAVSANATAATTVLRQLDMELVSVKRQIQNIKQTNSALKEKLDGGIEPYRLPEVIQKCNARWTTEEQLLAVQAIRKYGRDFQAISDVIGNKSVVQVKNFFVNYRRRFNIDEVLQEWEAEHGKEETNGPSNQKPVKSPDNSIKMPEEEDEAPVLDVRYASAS

For `O=C1COC[C@]2(C[C@H]2c2ccccc2)N1`, the inhibition was “inactive”.
For `O=C1NCCN[C@]12C[C@@H]2c1ccccc1`, the inhibition was “inactive”.

From ChEMBL document CHEMBL3407462, “Further insights into the SAR of α-substituted cyclopropylamine derivatives as inhibitors of histone demethylase KDM1A” (Eur J Med Chem, 2015)
